Activity calls are given as the source filed them. No cut-off for these calls is given here.
Experiments:
[1] = target: Amyloid-beta precursor protein (Homo sapiens) (UniProt P05067); experiment: Inhibition of HFIP-pretreated amyloid beta (1 to 42) (unknown origin) self-aggregation at 20 uM after 72 hrs by uranyl acetate staining based transmission electron microscopy
In short: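 Aβ1-42 was incubated alone or with compound for 72 h at 37 °C. Fibril formation was then examined by transmission electron microscopy, with curcumin as positive control.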

[2] = target: Amyloid-beta precursor protein (Homo sapiens) (UniProt P05067); experiment: Inhibition of HFIP-pretreated amyloid beta (1 to 42) (unknown origin) self-aggregation at 20 uM after 24 hrs by thioflavin-T fluorescence assay relative to control
[3] = Stability of compound in human liver microsomes measured up to 60 mins by HPLC analysis; assay type: ADME, Microsome; conditions: 1 h
In short: (§1)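 The compound was incubated separately in human plasma, human liver microsomes, simulated gastric fluid and simulated intestinal fluid. Remaining compound was quantified by HPLC at 5, 15, 30, 45 and 60 min.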

Mus musculus [4] = experiment: Cognition enhancement in aluminium trichloride-induced amnesia mouse model assessed as total swimming time at 8 mg/kg administered via gastric gavage for 30 days by SMG-2 programmable water maze test (reference value: 115 +/- 19 secs); assay type: functional
[5] = AUC (0 to infinity) in Sprague-Dawley rat blood dialysis at 25 mg/kg, iv by HPLC analysis; assay type: ADME, organism-based; design: dose 25 mg/kg, route intravenous, time infinity; conditions: blood dialysate
In short: (§2)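 Male Sprague–Dawley rats were given a single intravenous dose of 25 mg/kg. Drug levels were followed by microdialysis of blood and brain, alongside plasma. AUC0–t, AUC0–∞, MRT and CLz were derived from the concentration–time curves, n=6, reported as mean ± SD.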

[6] = Apparent clearance in Sprague-Dawley rat plasma at 25 mg/kg, iv by HPLC analysis; assay type: ADME, organism-based; conditions: read-out: CL(app); in short: as §2
Mus musculus [7] = experiment: Cognition enhancement in aluminium trichloride-induced amnesia mouse model assessed as error times at 8 mg/kg administered via gastric gavage for 30 days by SMG-2 programmable water maze test (reference value: 20.7 +/- 4.8 secs); assay type: functional
[8] = target: Amyloid-beta precursor protein (Homo sapiens) (UniProt P05067); experiment: Inhibition of HFIP-pretreated amyloid beta (1 to 42) (unknown origin) self- aggregation at 20 uM after 72 hrs by thioflavin-T fluorescence assay relative to control
[9] = Ratio of drug level in Sprague-Dawley rat brain to plasma at 25 mg/kg, iv by HPLC analysis; assay type: ADME, organism-based; conditions: read-out: BPR
In short: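 Male Sprague–Dawley rats received 25 mg/kg intravenously, with blood and brain sampled by microdialysis. The brain/plasma exposure ratio was calculated from AUC0–∞ measured in brain and plasma dialysates.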

Mus musculus [10] = experiment: Cognition enhancement in scopolamine-induced amnesia mouse model assessed as total swimming distance at 25 mg/kg, iv administered once daily for 18 days measured after 50 mins at 5th day of training session by Morris water maze test (reference value: 785+/-351 cm); assay type: functional
[11] = Metal chelating activity assessed as compound-Fe2+ complex formation at 25 uM incubated for 5 mins in presence of 25 uM FeSO4 by UV-visible spectrophotometry
Mus musculus [12] = experiment: Cognition enhancement in aluminium trichloride-induced amnesia mouse model assessed as error times at 2 mg/kg administered via gastric gavage for 30 days by SMG-2 programmable water maze test (reference value: 20.7 +/- 4.8 secs); assay type: functional
[13] = target: Amyloid-beta precursor protein (Homo sapiens) (UniProt P05067); experiment: Inhibition of HFIP-pretreated amyloid beta (1 to 42) (unknown origin) self-aggregation at 20 uM after 48 hrs by thioflavin-T fluorescence assay
[14] = AUC (0 to t) in Sprague-Dawley rat plasma at 25 mg/kg, iv by HPLC analysis; assay type: ADME, organism-based; in short: as §2
[15] = MRT in Sprague-Dawley rat blood dialysis at 25 mg/kg, iv by HPLC analysis; assay type: ADME, organism-based; conditions: blood dialysate; in short: as §2
[16] = Stability of the compound in simulated gastric fluid measured up to 60 mins by HPLC analysis; assay type: ADME; conditions: simulated gi fluid, 1 h; in short: as §1
Danio rerio [17] = species: Danio rerio; experiment: Cognition enhancement in aluminium chloride-induced Alzheimer's disease zebra fish model assessed as Dyskinesia recovery rate at 1 uM treated from 3 dpf to 5 dpf relative to control; assay type: functional
In short: (§3)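 Zebrafish larvae were exposed to 150 µM AlCl₃ from 3 to 5 dpf and co-treated with compound at 1, 5 or 25 µM over the same window, 30 fish per group. DRR and RE values were calculated from the average swimming speed of treated fish.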

Danio rerio [18] = species: Danio rerio; experiment: Cognition enhancement in aluminium chloride-induced Alzheimer's disease zebra fish model assessed as Response efficiency at 5 uM treated from 3 dpf to 5 dpf relative to control; assay type: functional; in short: as §3
Danio rerio [19] = species: Danio rerio; experiment: Cognition enhancement in aluminium chloride-induced Alzheimer's disease zebra fish model assessed as Dyskinesia recovery rate at 5 uM treated from 3 dpf to 5 dpf relative to control; assay type: functional; in short: as §3
Mus musculus [20] = experiment: Cognition enhancement in aluminium trichloride-induced amnesia mouse model assessed as total swimming time at 0.5 mg/kg administered via gastric gavage for 30 days by SMG-2 programmable water maze test (reference value: 115 +/- 19 secs); assay type: functional
A549 = experiment: Cytotoxicity against human A549 cells assessed as reduction in cell viability incubated for 24 hrs by MTT assay; assay type: cell-based; conditions: A549, 24 h
Danio rerio [21] = species: Danio rerio; experiment: Cognition enhancement in aluminium chloride-induced Alzheimer's disease zebra fish model assessed as Response efficiency at 1 uM treated from 3 dpf to 5 dpf relative to control; assay type: functional; in short: as §3
[22] = AUC (0 to t) in Sprague-Dawley rat blood dialysis at 25 mg/kg, iv by HPLC analysis; assay type: ADME, organism-based; conditions: blood dialysate; in short: as §2
Danio rerio [23] = species: Danio rerio; experiment: Cognition enhancement in aluminium chloride-induced Alzheimer's disease zebra fish model assessed as Response efficiency at 25 uM treated from 3 dpf to 5 dpf relative to control; assay type: functional; in short: as §3
[24] = Metal chelating activity assessed as compound-Cu2+ complex formation by measuring decrease in absorption with spectral shift to red end at 25 uM incubated for 5 mins in presence of 25 uM CuCl2 by UV-visible spectrophotometry
[25] = target: Voltage-gated inwardly rectifying potassium channel KCNH2 (Homo sapiens, UniProt Q12809); experiment: Inhibition of human ERG expressed in CHO cells incubated for 1 min at -80 mV holding potential by manual patch clamp assay; assay type: cell-based
[26] = Apparent clearance in Sprague-Dawley rat blood dialysis at 25 mg/kg, iv by HPLC analysis; assay type: ADME, organism-based; conditions: blood dialysate, read-out: CL(app); in short: as §2
[27] = AUC (0 to infinity) in Sprague-Dawley rat brain at 25 mg/kg, iv by HPLC analysis; assay type: ADME, organism-based; design: dose 25 mg/kg, route intravenous, time infinity; in short: as §2
[28] = Stability of compound in human plasma measured up to 60 mins by HPLC analysis; assay type: ADME, cell-free; conditions: 1 h; in short: as §1
[29] = MRT in Sprague-Dawley rat brain at 25 mg/kg, iv by HPLC analysis; assay type: ADME, organism-based; in short: as §2
[30] = AUC (0 to infinity) in Sprague-Dawley rat plasma at 25 mg/kg, iv by HPLC analysis; assay type: ADME, organism-based; design: dose 25 mg/kg, time infinity, route intravenous; in short: as §2
MCF7 = experiment: Cytotoxicity against human MCF7 cells assessed as reduction in cell viability incubated for 24 hrs by MTT assay; assay type: cell-based; conditions: MCF7, 24 h
Mus musculus [31] = experiment: Cognition enhancement in aluminium trichloride-induced amnesia mouse model assessed as error times at 0.5 mg/kg administered via gastric gavage for 30 days by SMG-2 programmable water maze test (reference value: 20.7 +/- 4.8 secs); assay type: functional
[32] = Stability of the compound in simulated intestinal fluid measured up to 60 mins by HPLC analysis; assay type: ADME; conditions: simulated gi fluid, 1 h; in short: as §1
Mus musculus [33] = experiment: Cognition enhancement in scopolamine-induced amnesia mouse model assessed as escape latency at 25 mg/kg, iv administered once daily for 18 days measured after 50 mins at 5th day of training session by Morris water maze test (reference value: 63.2+/-21.1 secs); assay type: functional
Danio rerio [34] = species: Danio rerio; experiment: Cognition enhancement in aluminium chloride-induced Alzheimer's disease zebra fish model assessed as Dyskinesia recovery rate at 25 uM treated from 3 dpf to 5 dpf relative to control; assay type: functional; in short: as §3
[35] = AUC (0 to t) in Sprague-Dawley rat brain at 25 mg/kg, iv by HPLC analysis; assay type: ADME, organism-based; in short: as §2
N2a = experiment: Cytotoxicity against mouse Neuro2a cells assessed as reduction in cell viability incubated for 24 hrs by MTT assay; assay type: cell-based
[36] = MRT in Sprague-Dawley rat plasma at 25 mg/kg, iv by HPLC analysis; assay type: ADME, organism-based; in short: as §2
Danio rerio [37] = species: Danio rerio; experiment: Cognition enhancement in aluminium chloride-induced Alzheimer's disease zebra fish model assessed as Dyskinesia recovery rate treated from 3 dpf to 5 dpf; assay type: functional, organism-based; in short: as §3
[38] = Metal chelating activity assessed as compound-Zn2+ complex formation at 25 uM incubated for 5 mins in presence of 25 uM ZnCl2 by UV-visible spectrophotometry
Mus musculus [39] = species: Mus musculus; experiment: Cognition enhancement in scopolamine-induced amnesia mouse model by Morris water maze test; assay type: functional, organism-based

Chain of Amyloid-beta precursor protein (Homo sapiens) (P05067 whole entry): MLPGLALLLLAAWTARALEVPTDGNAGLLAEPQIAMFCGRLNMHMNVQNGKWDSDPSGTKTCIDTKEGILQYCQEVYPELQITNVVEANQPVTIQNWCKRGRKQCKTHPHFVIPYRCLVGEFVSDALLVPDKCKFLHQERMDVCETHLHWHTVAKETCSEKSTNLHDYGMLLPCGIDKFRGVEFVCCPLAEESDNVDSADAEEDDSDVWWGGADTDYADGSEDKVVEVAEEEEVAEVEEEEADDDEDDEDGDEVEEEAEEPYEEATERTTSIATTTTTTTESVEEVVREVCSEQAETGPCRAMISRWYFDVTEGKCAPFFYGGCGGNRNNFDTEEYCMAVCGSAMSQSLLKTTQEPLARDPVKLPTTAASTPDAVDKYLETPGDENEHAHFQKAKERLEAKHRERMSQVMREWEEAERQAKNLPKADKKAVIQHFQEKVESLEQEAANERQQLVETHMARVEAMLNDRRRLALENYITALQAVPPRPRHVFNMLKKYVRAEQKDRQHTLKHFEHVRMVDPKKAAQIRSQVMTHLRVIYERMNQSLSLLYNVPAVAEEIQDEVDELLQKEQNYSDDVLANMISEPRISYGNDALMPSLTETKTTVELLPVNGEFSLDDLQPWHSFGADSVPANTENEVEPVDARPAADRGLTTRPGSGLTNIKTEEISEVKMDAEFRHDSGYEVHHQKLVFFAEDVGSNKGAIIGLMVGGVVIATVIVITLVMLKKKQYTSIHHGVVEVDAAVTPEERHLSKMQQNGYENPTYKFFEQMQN
Chain of Voltage-gated inwardly rectifying potassium channel KCNH2 (Q12809 whole entry): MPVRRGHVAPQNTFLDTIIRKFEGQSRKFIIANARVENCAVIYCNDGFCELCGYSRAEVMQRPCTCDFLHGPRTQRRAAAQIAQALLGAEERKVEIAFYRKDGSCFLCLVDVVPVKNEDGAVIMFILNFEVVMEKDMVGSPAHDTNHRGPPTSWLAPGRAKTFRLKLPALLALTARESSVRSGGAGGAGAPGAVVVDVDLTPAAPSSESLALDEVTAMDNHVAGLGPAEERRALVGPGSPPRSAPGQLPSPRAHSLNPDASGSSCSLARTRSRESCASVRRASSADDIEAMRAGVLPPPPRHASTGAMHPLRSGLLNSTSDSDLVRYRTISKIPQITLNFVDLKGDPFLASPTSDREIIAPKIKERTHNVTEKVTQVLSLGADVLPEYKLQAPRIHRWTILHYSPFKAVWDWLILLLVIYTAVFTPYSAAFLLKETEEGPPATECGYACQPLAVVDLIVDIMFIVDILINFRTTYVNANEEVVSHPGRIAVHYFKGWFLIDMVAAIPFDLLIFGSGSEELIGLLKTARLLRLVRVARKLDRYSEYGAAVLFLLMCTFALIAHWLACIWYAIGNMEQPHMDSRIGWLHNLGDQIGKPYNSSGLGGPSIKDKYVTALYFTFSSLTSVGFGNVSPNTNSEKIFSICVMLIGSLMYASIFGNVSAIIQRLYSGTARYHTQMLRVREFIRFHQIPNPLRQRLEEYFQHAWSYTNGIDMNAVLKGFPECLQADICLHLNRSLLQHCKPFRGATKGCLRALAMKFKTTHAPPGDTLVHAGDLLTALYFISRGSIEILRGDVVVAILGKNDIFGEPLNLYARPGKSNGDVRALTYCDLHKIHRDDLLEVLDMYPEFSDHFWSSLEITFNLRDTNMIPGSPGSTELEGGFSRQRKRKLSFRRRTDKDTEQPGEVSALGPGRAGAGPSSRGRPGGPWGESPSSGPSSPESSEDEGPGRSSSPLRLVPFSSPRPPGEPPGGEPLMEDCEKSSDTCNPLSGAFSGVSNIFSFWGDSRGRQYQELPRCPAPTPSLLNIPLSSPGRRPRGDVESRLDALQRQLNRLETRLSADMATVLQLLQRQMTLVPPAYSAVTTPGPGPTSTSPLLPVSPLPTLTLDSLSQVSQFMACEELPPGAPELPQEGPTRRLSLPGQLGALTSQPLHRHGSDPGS

In the case of COc1cc(/C=C/C(=O)CC(=O)/C=C/c2ccc(O)c(OC)c2)ccc1O, the inhibition [1] is reported as “Active”.

For CCN(C)C(=O)Oc1cc(C(C)N(C)C)cc2cccnc12 (stereo not given), the inhibition [2] was 31.3%, the Stability [3] was “Stable” and the Time (Mus musculus [4]) was 79 s. For the same compound, the AUC(0-inf) [5] was 2450 ng·h/mL, the clearance [6] was 62 mL/min/kg and the Time (Mus musculus [7]) was 16.8 s. The inhibition [1] was “Active”, the inhibition [8] was 66.1% and the Kp [9] was 0.524. For the same compound, the Activity (Mus musculus [10]) was 520 cm, the Activity [11] was “inactive” and the Time (Mus musculus [12]) was 18.1 s. For the same compound, the inhibition [13] was 55.9%, the AUC(0-t) [14] was 7410 ng·h/mL and the MRT [15] was 1.16 h. The Stability [16] was “Stable”, the Activity (Danio rerio [17]) was 70.8% and the Activity (Danio rerio [18]) was 161.4%. For the same compound, the Activity (Danio rerio [19]) was 99.3%, the Time (Mus musculus [20]) was 73 s and the IC50 (A549) was greater than 20 µM. For the same compound, the Activity (Danio rerio [21]) was 112.4%, the AUC(0-t) [22] was 2430 ng·h/mL and the Activity (Danio rerio [23]) was 70.2%. For the same compound, the Activity [24] was “inactive”, the IC50 [25] was greater than 30 µM and the clearance [26] was 190 mL/min/kg. For the same compound, the AUC(0-inf) [27] was 1270 ng·h/mL, the Stability [28] was “Stable” and the MRT [29] was 0.947 h. The AUC(0-inf) [30] was 7460 ng·h/mL, the IC50 (MCF7) was greater than 20 µM and the Time (Mus musculus [31]) was 15.1 s. The Stability [32] was “Stable”, the Time (Mus musculus [33]) was 43.8 s and the Activity (Danio rerio [34]) was 121%. For the same compound, the AUC(0-t) [35] was 1260 ng·h/mL, the IC50 (N2a) was greater than 20 µM and the MRT [36] was 1.53 h. The Activity (Danio rerio [37]) was “Dose-dependent effect”.

For Oc1c(I)cc(Cl)c2cccnc12, the Activity [38] was “Active”, the Activity [11] was “Active” and the Activity [24] was “Active”. The Activity (Mus musculus [39]) was “inactive”.

Source: ChEMBL document CHEMBL4393722, “Development of the "hidden" multifunctional agents for Alzheimer's disease” (Eur J Med Chem, 2019)
